From ChEMBL document CHEMBL1667809, “Synthesis and in vitro antibacterial activity of 7-(3-alkoxyimino-5-amino/methylaminopiperidin-1-yl)fluoroquinolone derivatives” (Bioorg Med Chem Lett, 2011)
≈ marks a conversion by molar mass, not a printed value.

Assays:
Staphylococcus aureus [1] = assay: Ratio of compound MIC to GMFX MIC for methicillin-sensitive Staphylococcus aureus 10-04; assay type: functional
Streptococcus pneumoniae = assay: Antibacterial activity against Streptococcus pneumoniae 1001 after 18 to 24 hrs by agar dilution method; assay type: functional
Procedure, shortened: (§1)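 Agar dilution on Petri dishes, each inoculated with 10⁴ cfu of the strain and incubated at 35 °C for 18–24 h. MIC read as the lowest compound concentration giving no visible growth on the plate.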

Staphylococcus aureus [2] = assay: Antibacterial activity against Staphylococcus aureus ATCC 25923 after 18 to 24 hrs by agar dilution method; assay type: functional; procedure, shortened: as §1
Streptococcus pyogenes [3] = assay: Ratio of compound MIC to CPFX MIC for Streptococcus hemolyticus 1002; assay type: functional
Escherichia coli [4] = assay: Antibacterial activity against Escherichia coli 10-02 after 18 to 24 hrs by agar dilution method; assay type: functional; procedure, shortened: as §1
Escherichia coli [5] = assay: Antibacterial activity against Escherichia coli ATCC 25922 after 18 to 24 hrs by agar dilution method; assay type: functional; procedure, shortened: as §1
[6] = system: Staphylococcus epidermidis; assay: Antibacterial activity against methicillin-sensitive Staphylococcus epidermidis 10-4 after 18 to 24 hrs by agar dilution method; assay type: functional; procedure, shortened: as §1
Pseudomonas aeruginosa [7] = assay: Antibacterial activity against Pseudomonas aeruginosa 10-1 after 18 to 24 hrs by agar dilution method; assay type: functional; procedure, shortened: as §1
[8] = system: Staphylococcus epidermidis; assay: Ratio of compound MIC to LVFX MIC for methicillin-resistant Staphylococcus epidermidis 10-5; assay type: functional
[9] = Cytotoxicity against african green monkey Vero cells after 24 hrs; assay type: cell-based; details: chlorocebus sabaeus
Procedure, shortened: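 Vero cells exposed to graded compound concentrations for 24 h, then viability assessed; CC₅₀ derived from the viability data.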

Staphylococcus aureus [10] = assay: Antibacterial activity against methicillin-resistant Staphylococcus aureus 10-05 after 18 to 24 hrs by agar dilution method; assay type: functional
Procedure, shortened: (§2)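 Agar dilution on Petri dishes, each inoculated with 10⁴ cfu. Plates incubated at 35 °C for 18–24 h. MIC taken as the lowest test-compound concentration giving no visible growth on the plate. Reference drugs gemifloxacin, ciprofloxacin and levofloxacin run alongside for comparison.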

Klebsiella pneumoniae = assay: Antibacterial activity against Klebsiella pneumoniae 10-1 after 18 to 24 hrs by agar dilution method; assay type: functional; procedure, shortened: as §1
[11] = system: Staphylococcus epidermidis; assay: Ratio of compound MIC to GMFX MIC for methicillin-resistant Staphylococcus epidermidis 10-5; assay type: functional
Streptococcus pyogenes [12] = assay: Ratio of compound MIC to LVFX MIC for Streptococcus hemolyticus 1002; assay type: functional
Pseudomonas aeruginosa [13] = assay: Antibacterial activity against Pseudomonas aeruginosa ATCC 27853 after 18 to 24 hrs by agar dilution method; assay type: functional; procedure, shortened: as §1
Staphylococcus aureus [14] = assay: Antibacterial activity against methicillin-sensitive Staphylococcus aureus 10-04 after 18 to 24 hrs by agar dilution method; assay type: functional; procedure, shortened: as §1
Streptococcus pyogenes [15] = assay: Ratio of compound MIC to GMFX MIC for Streptococcus hemolyticus 1002; assay type: functional
Staphylococcus aureus [16] = assay: Ratio of compound MIC to LVFX MIC for methicillin-sensitive Staphylococcus aureus 10-04; assay type: functional
[17] = system: Staphylococcus epidermidis; assay: Antibacterial activity against methicillin-resistant Staphylococcus epidermidis 10-5 after 18 to 24 hrs by agar dilution method; assay type: functional; procedure, shortened: as §2
[18] = system: Staphylococcus epidermidis; assay: Ratio of compound MIC to CPFX MIC for methicillin-resistant Staphylococcus epidermidis 10-5; assay type: functional
Staphylococcus aureus [19] = assay: Ratio of compound MIC to CPFX MIC for methicillin-sensitive Staphylococcus aureus 10-04; assay type: functional
Streptococcus pyogenes [20] = assay: Antibacterial activity against Streptococcus hemolyticus 1002 after 18 to 24 hrs by agar dilution method; assay type: functional; procedure, shortened: as §1
Staphylococcus aureus [21] = assay: Ratio of compound MIC to CPFX MIC for methicillin-resistant Staphylococcus aureus 10-05; assay type: functional
Staphylococcus aureus [22] = assay: Ratio of compound MIC to GMFX MIC for methicillin-resistant Staphylococcus aureus 10-05; assay type: functional
Staphylococcus aureus [23] = assay: Ratio of compound MIC to LVFX MIC for methicillin-resistant Staphylococcus aureus 10-05; assay type: functional

Compound	Ratio (Staphylococcus aureus [1])	MIC (Streptococcus pneumoniae)	MIC (Staphylococcus aureus [2])	MIC (Escherichia coli [4])	MIC (Escherichia coli [5])	MIC [6]	MIC (Pseudomonas aeruginosa [7])	Ratio [8]	CC50 at 24 h [9]	MIC (Staphylococcus aureus [10])	MIC (Klebsiella pneumoniae)	Ratio [11]	MIC (Pseudomonas aeruginosa [13])	MIC (Staphylococcus aureus [14])	Ratio (Staphylococcus aureus [16])	MIC [17]	Ratio [18]	Ratio (Staphylococcus aureus [19])	MIC (Streptococcus pyogenes [20])	other results
CO/N=C1\CC(N)CN(c2c(F)cc3c(=O)c(C(=O)O)cn(C4CC4)c3c2OC)C1 (centres undefined)	4	0.25 µg/mL (≈ 0.597 µM)	0.25 µg/mL (≈ 0.597 µM)	0.25 µg/mL (≈ 0.597 µM)	0.25 µg/mL (≈ 0.597 µM)	2 µg/mL (≈ 4.78 µM)	4 µg/mL (≈ 9.56 µM)	2	885 µM	4 µg/mL (≈ 9.56 µM)	64 µg/mL (≈ 153 µM)	2	4 µg/mL (≈ 9.56 µM)	0.5 µg/mL (≈ 1.19 µM)	4	4 µg/mL (≈ 9.56 µM)	4	4	4 µg/mL (≈ 9.56 µM)	Ratio (Streptococcus pyogenes [3]): 2; Ratio (Streptococcus pyogenes [12]): 2; Ratio (Streptococcus pyogenes [15]): 2
CCO/N=C1\CC(N)CN(c2c(F)cc3c(=O)c(C(=O)O)cn(C4CC4)c3c2OC)C1 (centres undefined)	16	0.125 µg/mL (≈ 0.289 µM)	0.25 µg/mL (≈ 0.578 µM)	0.25 µg/mL (≈ 0.578 µM)	0.25 µg/mL (≈ 0.578 µM)	1 µg/mL (≈ 2.31 µM)	> 128 µg/mL	4	879 µM	2 µg/mL (≈ 4.62 µM)	128 µg/mL (≈ 296 µM)	4	8 µg/mL (≈ 18.5 µM)	0.125 µg/mL (≈ 0.289 µM)	16	2 µg/mL (≈ 4.62 µM)	8	16	8 µg/mL (≈ 18.5 µM)	Ratio (Staphylococcus aureus [21]): 2; Ratio (Staphylococcus aureus [22]): 2; Ratio (Staphylococcus aureus [23]): 2
